Experimental data from ChEMBL document CHEMBL1944596, “7,8-dichloro-1-oxo-β-carbolines as a versatile scaffold for the development of potent and selective kinase inhibitors with unusual binding modes” (J Med Chem, 2012).
The source made the active and inactive calls.

Experiments:
[1] = target: Serine/threonine-protein kinase pim-2 (Homo sapiens, UniProt Q9P1W9); experiment: Binding affinity to PIM2 assessed as change in thermal denaturation at 10 uM by thermal stability shift assay
Method in brief: (§1)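 Each compound was screened across a kinase panel by thermal stability shift assay. The read-out was the shift in protein melting temperature (ΔTm, in °C) relative to the unliganded kinase. A ΔTm of 4.0 °C served as the hit cutoff.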

[2] = target: T1, Dual specificity tyrosine-phosphorylation-regulated kinase 2 (Homo sapiens) (UniProt Q92630); experiment: Binding affinity to DYRK2 assessed as change in thermal denaturation at 10 uM by thermal stability shift assay; method in brief: as §1
T1 sequence (whole entry): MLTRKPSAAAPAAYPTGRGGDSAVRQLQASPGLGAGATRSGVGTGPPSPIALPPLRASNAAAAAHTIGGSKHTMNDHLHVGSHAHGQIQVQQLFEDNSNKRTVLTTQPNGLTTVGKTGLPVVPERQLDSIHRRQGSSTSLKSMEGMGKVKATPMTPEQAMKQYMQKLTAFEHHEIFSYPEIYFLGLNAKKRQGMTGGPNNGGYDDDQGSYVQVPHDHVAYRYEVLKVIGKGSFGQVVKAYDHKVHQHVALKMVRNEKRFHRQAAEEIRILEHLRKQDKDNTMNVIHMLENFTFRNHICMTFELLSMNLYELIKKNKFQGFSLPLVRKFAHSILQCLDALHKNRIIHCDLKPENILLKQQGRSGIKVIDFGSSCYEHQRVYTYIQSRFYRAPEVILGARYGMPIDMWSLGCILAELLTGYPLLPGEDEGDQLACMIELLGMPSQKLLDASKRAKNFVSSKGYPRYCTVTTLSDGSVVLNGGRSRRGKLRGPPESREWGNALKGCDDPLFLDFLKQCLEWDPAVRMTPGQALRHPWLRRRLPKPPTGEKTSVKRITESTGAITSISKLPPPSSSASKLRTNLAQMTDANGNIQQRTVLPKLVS

[3] = target: Serine/threonine-protein kinase 33 (Homo sapiens) (UniProt Q9BYT3); experiment: Binding affinity to STK33 assessed as change in thermal denaturation at 10 uM by thermal stability shift assay; method in brief: as §1
Chain of Serine/threonine-protein kinase 33 (Homo sapiens) (Q9BYT3 whole entry, looked up): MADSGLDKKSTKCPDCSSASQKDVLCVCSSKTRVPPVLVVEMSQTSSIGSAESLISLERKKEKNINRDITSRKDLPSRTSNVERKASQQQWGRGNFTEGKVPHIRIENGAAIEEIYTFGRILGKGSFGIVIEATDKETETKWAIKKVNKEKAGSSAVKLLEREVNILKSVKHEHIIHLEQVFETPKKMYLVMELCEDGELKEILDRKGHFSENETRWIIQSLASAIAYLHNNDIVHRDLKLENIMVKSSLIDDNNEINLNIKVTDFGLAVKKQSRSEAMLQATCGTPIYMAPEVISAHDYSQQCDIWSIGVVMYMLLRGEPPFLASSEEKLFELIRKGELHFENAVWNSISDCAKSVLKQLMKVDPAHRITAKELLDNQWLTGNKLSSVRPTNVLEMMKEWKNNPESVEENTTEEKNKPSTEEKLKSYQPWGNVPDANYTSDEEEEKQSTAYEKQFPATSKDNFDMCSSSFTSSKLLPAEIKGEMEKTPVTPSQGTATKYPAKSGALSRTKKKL

[4] = target: Dual specificity protein kinase CLK4 (Homo sapiens) (UniProt Q9HAZ1); experiment: Binding affinity to CLK4 assessed as change in thermal denaturation at 10 uM by thermal stability shift assay; method in brief: as §1
Chain of Dual specificity protein kinase CLK4 (Homo sapiens) (Q9HAZ1 whole entry, looked up): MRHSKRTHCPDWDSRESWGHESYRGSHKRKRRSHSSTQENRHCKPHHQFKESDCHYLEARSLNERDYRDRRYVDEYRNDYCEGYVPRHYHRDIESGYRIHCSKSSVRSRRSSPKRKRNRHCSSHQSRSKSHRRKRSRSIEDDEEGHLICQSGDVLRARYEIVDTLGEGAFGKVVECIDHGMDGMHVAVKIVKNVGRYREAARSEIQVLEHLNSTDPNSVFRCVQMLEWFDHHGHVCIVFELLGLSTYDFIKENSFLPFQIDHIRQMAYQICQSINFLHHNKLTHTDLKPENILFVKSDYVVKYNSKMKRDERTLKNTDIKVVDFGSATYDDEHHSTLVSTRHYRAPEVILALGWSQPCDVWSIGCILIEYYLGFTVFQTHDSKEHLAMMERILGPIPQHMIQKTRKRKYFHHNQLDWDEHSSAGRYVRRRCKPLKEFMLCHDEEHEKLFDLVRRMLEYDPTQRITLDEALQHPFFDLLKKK

[5] = target: T2, Cyclin-G-associated kinase (Homo sapiens) (UniProt O14976); experiment: Binding affinity to GAK assessed as change in thermal denaturation at 10 uM by thermal stability shift assay; method in brief: as §1
T2 sequence (whole entry): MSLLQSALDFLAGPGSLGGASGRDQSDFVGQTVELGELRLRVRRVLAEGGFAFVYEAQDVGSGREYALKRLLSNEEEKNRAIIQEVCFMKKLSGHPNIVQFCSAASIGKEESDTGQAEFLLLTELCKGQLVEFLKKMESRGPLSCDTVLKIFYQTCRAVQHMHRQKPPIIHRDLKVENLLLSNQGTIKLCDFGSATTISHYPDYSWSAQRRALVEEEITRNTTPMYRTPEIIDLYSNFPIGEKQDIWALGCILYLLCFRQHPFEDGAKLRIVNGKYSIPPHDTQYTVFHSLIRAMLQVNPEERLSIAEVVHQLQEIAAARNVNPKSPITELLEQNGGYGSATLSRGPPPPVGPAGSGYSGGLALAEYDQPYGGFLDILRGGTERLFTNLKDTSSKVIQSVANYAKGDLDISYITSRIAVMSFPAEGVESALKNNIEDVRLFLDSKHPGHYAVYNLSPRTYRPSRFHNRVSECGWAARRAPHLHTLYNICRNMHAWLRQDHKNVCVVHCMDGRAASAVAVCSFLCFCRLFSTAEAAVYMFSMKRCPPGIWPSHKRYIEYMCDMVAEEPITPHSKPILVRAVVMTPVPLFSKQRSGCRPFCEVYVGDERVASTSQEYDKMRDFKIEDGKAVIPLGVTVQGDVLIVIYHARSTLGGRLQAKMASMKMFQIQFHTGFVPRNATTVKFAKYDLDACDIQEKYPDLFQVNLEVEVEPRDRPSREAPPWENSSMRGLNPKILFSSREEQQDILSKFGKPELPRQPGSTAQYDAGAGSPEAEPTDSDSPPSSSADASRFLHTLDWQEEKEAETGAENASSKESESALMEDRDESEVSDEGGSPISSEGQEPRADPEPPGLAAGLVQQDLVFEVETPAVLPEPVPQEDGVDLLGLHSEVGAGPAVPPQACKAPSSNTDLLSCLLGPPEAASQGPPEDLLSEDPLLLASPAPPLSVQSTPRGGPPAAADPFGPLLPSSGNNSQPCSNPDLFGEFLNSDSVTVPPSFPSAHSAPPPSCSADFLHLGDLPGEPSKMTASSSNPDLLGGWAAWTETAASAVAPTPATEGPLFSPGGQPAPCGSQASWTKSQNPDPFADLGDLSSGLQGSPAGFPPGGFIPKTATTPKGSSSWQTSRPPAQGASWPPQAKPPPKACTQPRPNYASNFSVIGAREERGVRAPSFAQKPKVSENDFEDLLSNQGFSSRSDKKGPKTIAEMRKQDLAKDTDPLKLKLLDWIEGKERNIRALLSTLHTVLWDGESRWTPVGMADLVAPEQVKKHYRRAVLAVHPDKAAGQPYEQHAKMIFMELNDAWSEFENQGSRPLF

[6] = target: Ribosomal protein S6 kinase alpha-1 (Homo sapiens) (UniProt Q15418); experiment: Binding affinity to RSK1 assessed as change in thermal denaturation at 10 uM by thermal stability shift assay
Chain of Ribosomal protein S6 kinase alpha-1 (Homo sapiens) (Q15418 whole entry, looked up): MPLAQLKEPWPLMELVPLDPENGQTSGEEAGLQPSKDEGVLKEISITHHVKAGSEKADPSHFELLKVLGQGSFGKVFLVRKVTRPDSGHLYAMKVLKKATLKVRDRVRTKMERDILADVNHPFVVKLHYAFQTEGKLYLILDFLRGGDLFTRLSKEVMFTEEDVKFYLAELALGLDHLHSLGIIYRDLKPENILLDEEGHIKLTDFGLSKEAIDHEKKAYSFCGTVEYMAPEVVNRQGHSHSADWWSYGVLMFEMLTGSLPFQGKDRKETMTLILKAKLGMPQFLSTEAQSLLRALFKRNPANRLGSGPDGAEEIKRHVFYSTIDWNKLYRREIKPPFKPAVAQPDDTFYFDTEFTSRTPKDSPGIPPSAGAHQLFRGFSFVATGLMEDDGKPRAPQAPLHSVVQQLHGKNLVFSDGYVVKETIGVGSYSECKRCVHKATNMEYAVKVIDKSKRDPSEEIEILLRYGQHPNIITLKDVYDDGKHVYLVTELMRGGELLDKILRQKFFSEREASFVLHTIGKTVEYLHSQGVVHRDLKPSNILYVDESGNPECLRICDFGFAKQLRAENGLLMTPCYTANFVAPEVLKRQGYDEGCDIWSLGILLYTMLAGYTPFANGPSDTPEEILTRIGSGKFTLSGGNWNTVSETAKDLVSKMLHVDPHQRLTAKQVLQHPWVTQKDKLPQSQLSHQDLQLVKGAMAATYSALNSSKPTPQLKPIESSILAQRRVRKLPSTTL

MV4-11 = experiment: Inhibition of PIM-mediated 4E-BP1 phosphorylation in human MV4-11 cells after 180 mins by Western blot analysis; type: cell-based
Method in brief: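 MV4;11 cells at 5 × 10^5/mL in RPMI 1640 with 10% FCS, 37 °C, 5% CO2, treated at 0–10 μM for varied times. Lysed on ice in Triton X-100 buffer with NaF, Na3VO4 and protease inhibitors. 50 μg protein run on 15% SDS–PAGE and blotted for phospho-4E-BP1 with HRP chemiluminescence. Reprobed for total 4E-BP1 and β-actin as loading controls.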

[7] = target: Phosphatidylinositol 4-kinase beta (Homo sapiens, UniProt Q9UBF8); experiment: Inhibition of PI4Kbeta using ATP as substrate
Chain of Phosphatidylinositol 4-kinase beta (Q9UBF8 whole entry): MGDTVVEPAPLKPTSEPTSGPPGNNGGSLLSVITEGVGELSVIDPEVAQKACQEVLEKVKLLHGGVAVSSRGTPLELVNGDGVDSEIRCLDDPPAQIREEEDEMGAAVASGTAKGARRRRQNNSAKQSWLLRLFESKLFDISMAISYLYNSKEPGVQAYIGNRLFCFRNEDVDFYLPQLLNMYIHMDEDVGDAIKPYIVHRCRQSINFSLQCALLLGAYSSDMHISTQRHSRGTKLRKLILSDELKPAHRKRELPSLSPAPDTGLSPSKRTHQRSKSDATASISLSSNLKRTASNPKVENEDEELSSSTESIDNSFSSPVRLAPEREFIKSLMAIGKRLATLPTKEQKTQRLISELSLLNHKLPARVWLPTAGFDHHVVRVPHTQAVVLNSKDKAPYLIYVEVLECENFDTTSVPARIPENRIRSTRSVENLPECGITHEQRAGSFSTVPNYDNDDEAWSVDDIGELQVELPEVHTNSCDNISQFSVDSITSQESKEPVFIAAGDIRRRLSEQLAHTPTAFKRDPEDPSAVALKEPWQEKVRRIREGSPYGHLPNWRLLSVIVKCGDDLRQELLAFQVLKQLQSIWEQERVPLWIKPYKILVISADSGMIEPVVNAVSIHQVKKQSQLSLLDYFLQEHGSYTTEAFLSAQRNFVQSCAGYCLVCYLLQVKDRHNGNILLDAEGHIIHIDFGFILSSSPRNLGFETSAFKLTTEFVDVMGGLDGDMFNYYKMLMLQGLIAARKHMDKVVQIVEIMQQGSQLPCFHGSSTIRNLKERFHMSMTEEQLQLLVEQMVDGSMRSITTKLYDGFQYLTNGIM

[8] = target: Serine/threonine-protein kinase mTOR (Homo sapiens, UniProt P42345); experiment: Inhibition of mTOR using ATP as substrate
[9] = target: Phosphatidylinositol 3-kinase catalytic subunit type 3 (Homo sapiens, UniProt Q8NEB9); experiment: Inhibition of VPS34 using ATP as substrate
[10] = target: Phosphatidylinositol 4,5-bisphosphate 3-kinase catalytic subunit delta isoform (Homo sapiens, UniProt O00329); experiment: Inhibition of PI3Kdelta using ATP as substrate
Chain of Phosphatidylinositol 4,5-bisphosphate 3-kinase catalytic subunit delta isoform (O00329 whole entry, canonical isoform): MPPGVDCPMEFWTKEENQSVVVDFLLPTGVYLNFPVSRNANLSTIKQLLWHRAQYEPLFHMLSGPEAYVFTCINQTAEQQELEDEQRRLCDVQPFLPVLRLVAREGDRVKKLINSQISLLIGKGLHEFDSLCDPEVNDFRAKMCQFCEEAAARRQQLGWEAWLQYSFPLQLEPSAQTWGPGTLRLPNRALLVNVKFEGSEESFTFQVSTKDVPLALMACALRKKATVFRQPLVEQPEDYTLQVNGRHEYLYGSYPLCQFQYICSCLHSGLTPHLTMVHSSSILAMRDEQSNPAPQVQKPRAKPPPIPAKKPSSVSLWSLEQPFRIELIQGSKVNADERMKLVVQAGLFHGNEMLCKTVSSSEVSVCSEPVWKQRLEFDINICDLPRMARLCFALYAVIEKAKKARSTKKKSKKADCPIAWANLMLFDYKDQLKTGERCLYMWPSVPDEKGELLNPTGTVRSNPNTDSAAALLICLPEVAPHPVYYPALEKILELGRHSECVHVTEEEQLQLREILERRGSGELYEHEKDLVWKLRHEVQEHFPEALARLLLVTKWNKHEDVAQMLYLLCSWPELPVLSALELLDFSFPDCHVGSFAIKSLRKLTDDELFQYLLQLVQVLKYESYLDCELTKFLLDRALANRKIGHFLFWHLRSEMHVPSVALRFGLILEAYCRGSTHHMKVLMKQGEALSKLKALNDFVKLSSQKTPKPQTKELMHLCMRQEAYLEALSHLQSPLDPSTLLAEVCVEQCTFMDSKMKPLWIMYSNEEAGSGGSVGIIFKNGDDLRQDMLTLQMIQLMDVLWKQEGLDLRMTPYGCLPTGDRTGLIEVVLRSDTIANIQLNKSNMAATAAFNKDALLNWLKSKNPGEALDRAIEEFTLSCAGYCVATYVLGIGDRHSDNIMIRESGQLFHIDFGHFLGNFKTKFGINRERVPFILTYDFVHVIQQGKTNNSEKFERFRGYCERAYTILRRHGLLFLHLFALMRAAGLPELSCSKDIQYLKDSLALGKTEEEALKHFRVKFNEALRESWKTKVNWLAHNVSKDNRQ

[11] = target: Platelet-derived growth factor receptor alpha (Homo sapiens) (UniProt P16234); experiment: Inhibition of PDGFRalpha using ATP as substrate
Chain of Platelet-derived growth factor receptor alpha (Homo sapiens) (P16234 whole entry): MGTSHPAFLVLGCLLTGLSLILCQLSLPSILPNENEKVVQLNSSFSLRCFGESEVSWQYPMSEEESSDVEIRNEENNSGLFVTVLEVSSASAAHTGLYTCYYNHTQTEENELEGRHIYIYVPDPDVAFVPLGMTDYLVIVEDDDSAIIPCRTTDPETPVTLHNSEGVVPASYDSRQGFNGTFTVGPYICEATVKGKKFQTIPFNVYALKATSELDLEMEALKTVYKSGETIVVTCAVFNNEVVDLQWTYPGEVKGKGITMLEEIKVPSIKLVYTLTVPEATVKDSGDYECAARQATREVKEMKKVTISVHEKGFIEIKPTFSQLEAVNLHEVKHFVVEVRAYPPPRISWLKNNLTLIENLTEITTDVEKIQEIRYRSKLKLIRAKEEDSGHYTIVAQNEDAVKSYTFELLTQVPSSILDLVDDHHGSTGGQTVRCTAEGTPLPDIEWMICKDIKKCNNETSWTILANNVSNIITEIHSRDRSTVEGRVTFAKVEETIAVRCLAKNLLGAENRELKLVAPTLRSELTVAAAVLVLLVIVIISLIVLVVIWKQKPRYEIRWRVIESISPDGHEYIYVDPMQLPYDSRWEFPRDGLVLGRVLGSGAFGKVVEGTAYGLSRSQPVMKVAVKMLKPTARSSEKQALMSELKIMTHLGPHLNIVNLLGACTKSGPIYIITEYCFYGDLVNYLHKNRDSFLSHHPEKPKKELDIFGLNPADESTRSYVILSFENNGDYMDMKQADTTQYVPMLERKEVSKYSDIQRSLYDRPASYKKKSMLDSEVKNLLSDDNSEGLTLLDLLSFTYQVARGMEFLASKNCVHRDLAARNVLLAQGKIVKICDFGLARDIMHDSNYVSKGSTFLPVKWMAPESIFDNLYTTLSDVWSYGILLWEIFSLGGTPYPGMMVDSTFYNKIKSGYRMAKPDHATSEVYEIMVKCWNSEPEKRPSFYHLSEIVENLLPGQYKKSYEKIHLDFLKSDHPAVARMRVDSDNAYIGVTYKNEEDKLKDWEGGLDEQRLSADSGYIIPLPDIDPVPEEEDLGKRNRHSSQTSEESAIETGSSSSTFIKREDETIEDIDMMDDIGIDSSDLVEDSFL

[12] = target: Receptor-type tyrosine-protein kinase FLT3 (Homo sapiens) (UniProt P36888); experiment: Inhibition of FLT3 using ATP as substrate

Chain of Serine/threonine-protein kinase pim-2 (Q9P1W9 whole entry, looked up): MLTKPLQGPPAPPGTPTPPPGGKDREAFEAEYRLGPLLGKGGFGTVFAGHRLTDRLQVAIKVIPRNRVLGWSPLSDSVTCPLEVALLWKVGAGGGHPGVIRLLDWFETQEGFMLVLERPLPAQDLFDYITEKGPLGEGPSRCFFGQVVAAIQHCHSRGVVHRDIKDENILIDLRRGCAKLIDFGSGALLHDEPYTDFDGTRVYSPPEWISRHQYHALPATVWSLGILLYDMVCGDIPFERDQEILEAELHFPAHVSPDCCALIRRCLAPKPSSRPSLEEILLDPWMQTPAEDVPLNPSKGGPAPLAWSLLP

Cn1c2c(c3ccc(Cl)c(Cl)c31)C(C#N)C1(CCCC1)NC2=O (stereo not drawn)
ΔTm [1]: 1.6 °C
ΔTm [2]: 0.7 °C
ΔTm [3]: 0.2 °C
ΔTm [4]: 3.3 °C
ΔTm [5]: 1.2 °C
ΔTm [6]: 0.5 °C

Cn1c2c(c3ccc(Cl)c(Cl)c31)C(C#N)C1(CCN(C(=O)OC(C)(C)C)CC1)NC2=O (racemic)
ΔTm [1]: -0.2 °C
ΔTm [2]: 0.3 °C
ΔTm [3]: 0.3 °C
ΔTm [4]: 0 °C
ΔTm [5]: -0.2 °C
ΔTm [6]: 0 °C

Cn1c2c(c3ccc(Cl)c(Cl)c31)C(C#N)C(C)(C)NC2=O (stereo not drawn)
ΔTm [1]: 3.6 °C
ΔTm [2]: 2 °C
ΔTm [3]: 2.2 °C
ΔTm [4]: 4.3 °C
ΔTm [5]: 2.8 °C
ΔTm [6]: 1.8 °C

Cn1c2c(Cl)c(Cl)ccc2c2cn[nH]c(=O)c21
ΔTm [1]: 1.6 °C
ΔTm [2]: 1.6 °C
ΔTm [3]: 1.2 °C
ΔTm [4]: 0.9 °C
ΔTm [5]: 1.6 °C
ΔTm [6]: 1.7 °C

CC1(C)NC(=O)c2[nH]c3c(Cl)c(Cl)ccc3c2C1C#N (stereo not drawn)
ΔTm [1]: 2.3 °C
ΔTm [2]: 1.3 °C
ΔTm [3]: 1.1 °C
ΔTm [4]: 4.9 °C
ΔTm [5]: 2.5 °C
ΔTm [6]: 1.4 °C

Cn1c2c(c3ccc(Cl)c(Cl)c31)C(C#N)C1(CCOCC1)NC2=O (stereo not drawn)
ΔTm [1]: 2.2 °C
ΔTm [2]: 1 °C
ΔTm [3]: 0.7 °C
ΔTm [4]: 2.8 °C
ΔTm [5]: 1.3 °C
ΔTm [6]: 0.6 °C

Cn1c2c(c3ccc(Cl)c(Cl)c31)C(CN)C(C)(C)NC2=O (racemic)
ΔTm [1]: 3.2 °C
ΔTm [2]: 0.2 °C
ΔTm [3]: 0.9 °C
ΔTm [4]: 2.8 °C
ΔTm [5]: 0.7 °C
ΔTm [6]: 0.4 °C

CCC1(CC)NC(=O)c2c(c3ccc(Cl)c(Cl)c3n2C)C1C#N (stereo not drawn)
ΔTm [1]: 2 °C
ΔTm [2]: 0.6 °C
ΔTm [3]: 0.6 °C
ΔTm [4]: 2.8 °C
ΔTm [5]: 1.2 °C
ΔTm [6]: 0.5 °C

Cn1c2c(c3ccc(Cl)c(Cl)c31)C(C#N)C1(CCNCC1)NC2=O (racemic)
ΔTm [1]: 6.5 °C
inhibition (MV4-11): Dose-dependent effect
IC50 [7]: 2.5 µM
IC50 [8]: > 9.1 µM
ΔTm [2]: 3.6 °C
IC50 [9]: > 9.1 µM
ΔTm [3]: 5.9 °C
ΔTm [4]: 4.6 °C
ΔTm [5]: 1.4 °C
ΔTm [6]: 1 °C
IC50 [10]: 4.7 µM

Cn1c2c(Cl)c(Cl)ccc2c2cc(N)[nH]c(=O)c21
ΔTm [1]: 3 °C
ΔTm [2]: 2.4 °C
ΔTm [3]: 0.4 °C
ΔTm [4]: 2.1 °C
ΔTm [5]: 4.3 °C
ΔTm [6]: 3.1 °C

N#CC1c2c([nH]c3c(Cl)c(Cl)ccc23)C(=O)NC12CCCCC2 (racemic)
ΔTm [1]: 1.4 °C
ΔTm [2]: 1.4 °C
ΔTm [3]: 0.5 °C
ΔTm [4]: 5.7 °C
ΔTm [5]: 2.8 °C
ΔTm [6]: 0.4 °C

CC(=O)NCC1c2c(n(C)c3c(Cl)c(Cl)ccc23)C(=O)NC1(C)C (racemic)
ΔTm [1]: 0.7 °C
ΔTm [2]: 0.9 °C
ΔTm [3]: 0.3 °C
ΔTm [4]: 1.4 °C
ΔTm [5]: 0.5 °C
ΔTm [6]: 0.7 °C

CCN1CCC2(CC1)NC(=O)c1c(c3ccc(Cl)c(Cl)c3n1C)C2C#N (racemic)
ΔTm [1]: 3.9 °C
ΔTm [2]: 0.9 °C
ΔTm [3]: 2.1 °C
ΔTm [4]: 1.8 °C
ΔTm [5]: 0.9 °C
ΔTm [6]: 0 °C

Cn1c2c(c3ccccc31)C(C#N)C(C)(C)NC2=O (stereo not drawn)
ΔTm [1]: -0.2 °C
ΔTm [2]: 0.5 °C
ΔTm [3]: 1 °C
ΔTm [4]: 1.4 °C
ΔTm [5]: 0 °C
ΔTm [6]: 0.4 °C

CN1CCC2(CC1)NC(=O)c1c(c3ccc(Cl)c(Cl)c3n1C)C2C#N (racemic)
ΔTm [1]: 5.2 °C
inhibition [11]: inactive
inhibition [12]: inactive
ΔTm [2]: 1.3 °C
ΔTm [3]: 2.2 °C
ΔTm [4]: 2.1 °C
ΔTm [5]: 0.8 °C
ΔTm [6]: 0.5 °C

Cn1c2c(Cl)c(Cl)ccc2c2cc[nH]c(=O)c21
ΔTm [1]: 2.9 °C
ΔTm [2]: 4.1 °C
ΔTm [3]: 2.3 °C
ΔTm [4]: 3.2 °C
ΔTm [5]: 3.3 °C
ΔTm [6]: 4.6 °C
